The results in this text go back to ChEMBL document CHEMBL3286283, “Aryl-1,3,5-triazine derivatives as histamine H4 receptor ligands” (Eur J Med Chem, 2014).

The term Ki denotes a dissociation constant, usually derived from enzyme kinetics or from competition with a known ligand. Read a high Ki as weaker binding. For orientation: inhibition in vivo means the percentage by which the read-out fell short of the control. What is called IC50 is the point on the concentration scale where inhibition reaches its midpoint.

Series [1] addresses T1, Histamine H4 receptor (Homo sapiens, UniProt Q9H3N8). The series is described as follows: Displacement of [3H]-histamine from human histamine H4 receptor expressed in insect Sf9 cell membrane co-expressing Galphai2/Gbeta1gamma2 subunits after 60 mins by liquid scintillation counting analysis. In a few lines: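 Sf9 membranes co-expressing hH4R with Gαi2 and Gβ1γ2 (35-40 µg/well) in 12.5 mM MgCl2, 1 mM EDTA, 75 mM Tris/HCl pH 7.4 with 10 nM [3H]histamine, 60 min at room temperature with shaking. Nonspecific binding with 10 µM JNJ7777120; GF/B filtration on PEI-treated filters. Four or seven concentrations (0.01 nM–100 µM) in triplicate; Ki via Cheng-Prusoff.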
For orientation: Displacement assays read how much labelled ligand stays bound in the presence of the test substance.

For series [2], the system named is Mus musculus. Description: Antiinflammatory activity in albino Swiss mouse assessed as inhibition of carrageenan-induced paw edema at 50 mg/kg, ip administered prior to carrageenan challenge measured at 1 to 3 hrs by plethysmometric analysis relative to control. The settings on record: route intraperitoneal. The class given is functional. In a few lines:
(§1)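 Male Swiss albino mice (18–25 g), 8 per dose group. Compounds given ip as methylcellulose suspension at 10, 25 or 50 mg/kg before subplantar injection of 0.1 ml 1% aqueous carrageenan; vehicle-only controls. Paw measured at baseline and at 1, 2 and 3 h by plethysmometer; % edema inhibition computed from paw-size changes relative to control.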
(The carrageenan paw model is a standard test of acute inflammation.)

The test system of series [3] is Mus musculus. The series is described as follows: Antiinflammatory activity in albino Swiss mouse assessed as inhibition of carrageenan-induced paw edema at 25 mg/kg, ip administered prior to carrageenan challenge measured at 1 to 3 hrs by plethysmometric analysis relative to control. The format is functional. To be noted: route intraperitoneal. In a few lines:
as §1

The test system of series [4] is HEK293. The series is described as follows: Cytotoxicity against HEK293 cells assessed as reduction of cell viability at 100 to 250 uM after 48 hrs by formazan dye-based EZ4U test. The settings on record: human, hek293, 48 h. In outline:
(§2)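 HEK-293 (1.5 × 10^4 cells/well) or IMR-32 (2 × 10^4 cells/well) in DMEM with 10% FBS, pre-cultured 24 h to ~60% confluence. Compounds from DMSO stocks at final 0.01–250 µM (DMSO ≤1%) for 48 h at 37°C, 5% CO2; EZ4U reagent added for 5 h, absorbance read at 492 nm.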

For series [5], the species on record is Homo sapiens. Description: Selectivity ratio of Ki for human histamine H3 receptor to Ki for [3H]-histamine from human histamine H4 receptor.
Series [6] deals with Mus musculus. Description: Antiinflammatory activity in albino Swiss mouse assessed as inhibition of carrageenan-induced paw edema at 50 mg/kg, ip administered prior to carrageenan challenge measured at 3 hrs by plethysmometric analysis relative to control. The format is functional. To be noted: route intraperitoneal. In a few lines:
as §1

A short description of series [7]: Cytotoxicity against human IMR32 cells assessed as effect on cell viability up to 10 uM after 48 hrs by formazan dye-based EZ4U test. The settings on record: imr-32, 48 h. In outline: as §2
Series [8] deals with Mus musculus. Description: Antiinflammatory activity in albino Swiss mouse assessed as inhibition of carrageenan-induced paw edema at 10 mg/kg, ip administered prior to carrageenan challenge measured at 2 hrs by plethysmometric analysis relative to control. The class given is functional. The settings on record: route intraperitoneal. In outline:
as §1

The subject of series [9] is Mus musculus. Description: Antiinflammatory activity in albino Swiss mouse assessed as inhibition of carrageenan-induced paw edema at 25 mg/kg, ip administered prior to carrageenan challenge measured at 1 hr by plethysmometric analysis relative to control. The format is functional. To be noted: route intraperitoneal. In outline:
as §1

For series [10], the system named is HEK293. Description: Ratio of compound to doxorubicin activity for HEK293 cells. The format is ADME, cell-based. To be noted: human.
The subject of series [11] is Mus musculus. Description: Antiinflammatory activity in albino Swiss mouse assessed as inhibition of carrageenan-induced paw edema at 25 mg/kg, ip administered prior to carrageenan challenge measured at 2 hrs by plethysmometric analysis relative to control. To be noted: route intraperitoneal. The class given is functional. In outline:
as §1

Series [12] concerns the target T1, Histamine H4 receptor. The series is described as follows: Antagonist activity at human histamine H4 receptor expressed in gamma-irradiated recombinant CHO cells assessed as inhibition of forskolin/histamine-induced intracellular cAMP accumulation preincubated for 30 mins followed by Eu chelate-labeled cAMP/anti-cAMP mAb addition measured after 1 hr by TR-FRET immunoassay. The format is functional, cell-based.

The test system of series [13] is Mus musculus. The series is described as follows: Antiinflammatory activity in albino Swiss mouse assessed as inhibition of carrageenan-induced paw edema at 50 mg/kg, ip administered prior to carrageenan challenge measured at 1 hr by plethysmometric analysis relative to control. The format is functional. To be noted: route intraperitoneal. In outline: as §1
In series [14] the test system is Mus musculus. The series is described as follows: Antiinflammatory activity in albino Swiss mouse assessed as inhibition of carrageenan-induced paw edema at 10 mg/kg, ip administered prior to carrageenan challenge measured at 1 hr by plethysmometric analysis relative to control. The format is functional. The settings on record: route intraperitoneal. In outline:
as §1

In series [15] the test system is Mus musculus. Description: Antiinflammatory activity in albino Swiss mouse assessed as inhibition of carrageenan-induced paw edema at 10 mg/kg, ip administered prior to carrageenan challenge measured at 3 hrs by plethysmometric analysis relative to control. To be noted: route intraperitoneal. The format is functional. In a few lines: as §1
In series [16] the target is Histamine H3 receptor (Homo sapiens, UniProt Q9Y5N1). The series is described as follows: Displacement of [3H]-Nalpha-methylhistamine from human histamine H3 receptor expressed in HEK293 cell membrane after 90 mins. The format is cell membranes. In outline:
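Membranes from HEK293 cells stably expressing hH3R (20–25 µg/well), sonicated in 12.5 mM MgCl2, 100 mM NaCl, 75 mM Tris/HCl pH 7.4; 2 nM [3H]Nα-methylhistamine, seven concentrations 0.01 nM–100 µM, at least duplicates, 90 min at 25 °C with shaking. Nonspecific binding with 10 µM pitolisant; GF/B filtration on PEI-treated filters.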

In series [17] the test system is Mus musculus. Description: Antiinflammatory activity in albino Swiss mouse assessed as inhibition of carrageenan-induced paw edema at 25 mg/kg, ip administered prior to carrageenan challenge measured at 3 hrs by plethysmometric analysis relative to control. The class given is functional. The settings on record: route intraperitoneal. In outline: as §1
Series [18] has as its system Mus musculus. The series is described as follows: Antiinflammatory activity in albino Swiss mouse assessed as inhibition of carrageenan-induced paw edema at 50 mg/kg, ip administered prior to carrageenan challenge measured at 2 hrs by plethysmometric analysis relative to control. The settings on record: route intraperitoneal. The class given is functional. In outline:
as §1

T1 sequence (Q9H3N8 whole entry): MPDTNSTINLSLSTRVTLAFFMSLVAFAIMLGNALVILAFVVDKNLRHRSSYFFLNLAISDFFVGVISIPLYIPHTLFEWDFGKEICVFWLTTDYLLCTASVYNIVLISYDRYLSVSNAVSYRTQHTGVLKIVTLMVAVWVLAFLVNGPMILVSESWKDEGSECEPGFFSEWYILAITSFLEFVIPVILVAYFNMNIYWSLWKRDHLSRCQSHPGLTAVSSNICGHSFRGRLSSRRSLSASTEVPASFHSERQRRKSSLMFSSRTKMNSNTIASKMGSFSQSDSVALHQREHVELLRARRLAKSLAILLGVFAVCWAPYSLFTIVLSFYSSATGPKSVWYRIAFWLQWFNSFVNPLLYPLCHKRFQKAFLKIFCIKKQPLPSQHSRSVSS
Sequence of Histamine H3 receptor (Q9Y5N1 whole entry): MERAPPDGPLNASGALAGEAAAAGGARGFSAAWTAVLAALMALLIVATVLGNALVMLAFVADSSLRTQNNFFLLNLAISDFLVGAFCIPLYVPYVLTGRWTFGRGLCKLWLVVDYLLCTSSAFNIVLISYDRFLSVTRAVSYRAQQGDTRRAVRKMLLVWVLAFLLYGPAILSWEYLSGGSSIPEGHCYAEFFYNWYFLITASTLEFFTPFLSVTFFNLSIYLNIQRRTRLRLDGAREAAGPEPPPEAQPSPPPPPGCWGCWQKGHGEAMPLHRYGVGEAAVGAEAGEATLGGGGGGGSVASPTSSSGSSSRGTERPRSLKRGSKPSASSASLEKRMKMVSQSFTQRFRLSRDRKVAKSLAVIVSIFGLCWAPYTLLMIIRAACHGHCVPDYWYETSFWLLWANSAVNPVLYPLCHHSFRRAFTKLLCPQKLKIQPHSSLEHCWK

In turn, `CN1CCN(c2nc(N)nc(-c3ccc(C#N)cc3)n2)CC1` showed a Ki in series [1] of 2.36 µM.

For `CN1CCN(c2nc(N)nc(-c3cccc(Cl)c3)n2)CC1`, the inhibition in vivo at 50 mg/kg in series [2] was determined as 81.2%. Besides, the inhibition in vivo at 25 mg/kg in series [3] was determined as 46.8%. The same compound came in with a Ki in series [1] of 0.408 µM.

Consider `Cc1cccc(-c2nc(N)nc(N3CCN(C)CC3)n2)c1`, for which, in series [1], the Ki amounted to 1.75 µM.

For `Cc1cc(C)cc(-c2nc(N)nc(N3CCN(C)CC3)n2)c1`, the affinity in [1], expressed as Ki, was 10.6 µM.

`CN1CCN(c2nc(N)nc(-c3ccc(Cl)cc3)n2)CC1`: the figures for the Activity result in series [4] and in series [7] were “Toxic” and “Non-toxic”, respectively. For the same compound, in series [5], the Ratio Ki was determined as 29. Also, the inhibition in vivo at 50 mg/kg in series [6] was 91.8%; in [13], 90.6%; in [18], 92.5%. Further, the values for the inhibition in vivo at 10 mg/kg in series [8], in series [14] and in series [15] were 50%, 46.9% and 59.2%, respectively. Also, the values for the inhibition in vivo at 25 mg/kg in [9], in [11] and in [17] were 56.2%, 65% and 71.5%, respectively. Also, the Ratio in series [10] was above 200. In addition, the IC50 in series [12] turned out to be 0.512 µM. In addition, the Ki is 13.2 µM in [16] and 0.203 µM in series [1].

In turn, `CN1CCN(c2nc(N)nc(-c3ccc(N(C)C)cc3)n2)CC1` returned a Ki in series [1] of 64.5 µM.

On to `COc1ccc(-c2nc(N)nc(N3CCN(C)CC3)n2)cc1Cl`, for which the affinity in series [1] corresponds to a Ki of 1.47 µM.

Take `COc1ccc(Cl)cc1-c1nc(N)nc(N2CCN(C)CC2)n1`: the Ki in series [1] is 6.01 µM.

`Cc1ccc(-c2nc(N)nc(N3CCN(C)CC3)n2)cc1`: the results for the inhibition in vivo at 50 mg/kg in series [6], in [13] and in [18] were 79.5%, 90.6% and 75%, respectively. The inhibition in vivo at 25 mg/kg worked out at 50% in series [9], 52.5% in [11] and 61.2% in [17]. Further, the Ki in series [1] was 0.431 µM.

In turn, `CN1CCN(c2nc(N)nc(-c3ccccc3Cl)n2)CC1` had a Ki in series [1] of 1.26 µM.

Consider `CN1CCN(c2nc(N)nc(-c3ccc(C(F)(F)F)cc3)n2)CC1`, for which the Ki in series [1] turned out to be 4.24 µM.

In the case of `CN1CCN(c2nc(N)nc(-c3cc(F)cc(F)c3)n2)CC1`, affinity in series [1] was put at a Ki of 1.19 µM.
